Compound activity deposited in PubChem by Sanford-Burnham Center for Chemical Genomics.
tim10-1 inh – inhibits growth of tim10-1 mutant yeast; S. cerevisiae tim10-1 ts strain growth, BacTiter-Glo, 24 h; inhibition, % at 20 µM; 330,000 compounds, 2.2% hits; AID 463190;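 active = inhibition of at least 40%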;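 note: mutant grown at 25 °C; 0% = DMSO wells with yeast and 100% = wells holding no yeast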
tim23-1 inh – tim23-1 yeast growth inhibition; S. cerevisiae tim23-1 growth, BacTiter-Glo luminescence, 24 h; inhibition, % at 20 µM; 330,000 compounds, 1.3% hits;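 active = growth inhibition of the mutant yeast at or above 50%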;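 note: temperature-sensitive mutant grown at 25 °C; plate controls were DMSO-treated mutant yeast for no effect and medium wells lacking yeast for full effect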
CHOP UPR activ – apoptotic UPR (CHOP) activation; AID 449763; activation, % at 10 µM; CHO-CHOP luciferase reporter, luminescence; percent of tunicamycin response over DMSO baseline; 330,000 compounds, 0.34% hits;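 active = at 10 µM dose, activation of 40% or more, normalized to positive control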;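 note: 100% = tunicamycin at 10 µg/mL and 0% = DMSO alone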
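Material: CHO-CHOP cells, stable luciferase reporter of PERK-eIF2a-CHOP signalling; quantity: 500 reporter cells seeded per well; buffer or medium: F12 medium containing 10% fetal bovine serum; compound: one dose, 10 µM in 0.5% DMSO; incubation: 6 h compound treatment, 37 °C; measured by: Steady-Glo luciferase luminescence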
TIM10 inh – growth inhibitors of TIM10 yeast strain; S. cerevisiae TIM10 strain growth, BacTiter-Glo luminescence, 24 h; inhibition, % at 10 µM; 330,000 compounds, 1.4% hits; AID 463195;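 active = inhibition of 40% or more at the single tested concentration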;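 note: wild-type TIM10 isogenic control strain grown at permissive 25 °C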
UPR XBP1 act – adaptive UPR (XBP1) activation | 330,000 compounds, 0.33% hits | CHO-XBP1 luciferase reporter, IRE1-XBP1 UPR activation, luminescence; percent of tunicamycin response, DMSO as zero | activation, % at 20 µM;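 active = versus positive control, 20 µM dose yields 30% or more activation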;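 note: 100% = tunicamycin at 10 µg/mL and 0% = DMSO only wells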
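Assay system: CHO-XBP1 luciferase reporter cells; Schedule: 6 h treatment, 37 °C; Detection: glow luminescence from Steady-Glo reagent; Benchmarks: high control tunicamycin 10 µg/mL final, low control DMSO vehicle only.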
TIM10 conf – TIM10 yeast growth inhibition, confirmed. S. cerevisiae tim10 strain growth, BacTiter-Glo luminescence, 24 h. 4,600 compounds, 63% hits. inhibition, % at 10 µM. shares compounds with TIM10 inh;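 active = inhibition of yeast growth at or above a set limit in either of two replicates at 10 µM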;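 note: this counterscreen used the strain with wild-type TIM10; 0% = yeast with DMSO and 100% = medium wells lacking yeast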
Active calls of the source: *; / = no result given. Shown are actives, neighbours in structure and some others; about 3.9% of the full set was active somewhere.

SMILES	tim10-1 inh	tim23-1 inh	CHOP UPR activ	TIM10 inh	UPR XBP1 act	TIM10 conf
Cc1nn(S(=O)(=O)c2ccc(Br)cc2)c(C)c1S(=O)(=O)N1CCOCC1	9.0	27.5	0.2	8.1	-6.6	/
CN1CCN(C2=C(NS(=O)(=O)c3cccs3)C(=O)c3ccccc3C2=O)CC1	28.5	5.9	3.7	-4.6	-1.1	/
O=C(Nc1cccc(NC(=O)c2cccs2)c1)c1ccc([N+](=O)[O-])o1	35.3	33.4	6.9	56.4*	-0.6	62.4*
Cc1noc(C)c1C(=O)OC(C)C(=O)NC(C)c1ccc(Cl)cc1Cl (centres undefined)	18.8	14.1	1.2	7.6	4.1	/
O=C(CCNC(=O)C1CCN(S(=O)(=O)c2ccc(F)cc2)CC1)NCc1ccccc1Cl	6.2	9.2	-0.3	7.5	-3.0	/
CC(C)Cn1c(SCC(=O)N2CCOCC2)nc2ccccc2c1=O	8.5	19.7	0.3	8.0	1.6	/
COC(=O)c1ccc(COc2ccc(/C=C(\C#N)c3nc4ccccc4[nH]3)cc2OC)o1	9.1	30.6	4.5	53.5*	8.4	33.3*
O=C(CCSc1nc(-c2ccco2)cc(C(F)(F)F)n1)N1CCN(c2ccccn2)CC1	35.9	32.8	-4.0	40.3*	-5.4	32.2*
Cc1ccc(C(=O)Nc2ccc3c(c2)nc2n3CCSC2)cc1	25.8	41.8	-0.5	63.2*	-0.7	65.1*
O=C(Cc1ccccc1)Nc1nc(-c2cccs2)cs1	35.8	34.2	5.2	25.4	4.6	/
N#Cc1nc(COc2ccccc2)oc1N1CCCCCC1	18.4	17.9	2.5	75.3*	3.8	4.5
COc1ccc(C(=O)/C=C/C(=O)N(Cc2ccc(F)cc2)C(C(=O)NC2CCCCC2)c2ccncc2)c(O)c1 (centres undefined)	31.8	38.4	0.1	44.1*	-3.4	0.3
COc1cc(/C=N/NC(=O)COc2ccccc2C)ccc1OC(=O)c1cccs1	29.7	28.4	16.1	42.8*	17.0	40.5*
O=C(Nc1ccc(N2CCN(C(=O)c3ccccc3)CC2)c(Cl)c1)c1ccco1	14.5	22.4	-4.5	44.7*	3.3	36.3*
O=C(Oc1ccc2c3c(c(=O)oc2c1)CCCC3)c1ccco1	29.5	49.6	-1.4	43.6*	4.9	45.1*
O=c1c2c([N+](=O)[O-])cc([N+](=O)[O-])cc2sn1Cc1ccccc1	6.6	22.0	7.7	17.0	-5.4	/
Cc1ccc(OCCC(=O)NNC(=O)c2ccc(Br)cc2)cc1	5.0	10.3	1.6	-7.8	2.3	/
COc1cc(OC)cc(C(=O)NCc2nc(-c3ccccc3)no2)c1	-1.6	4.5	-1.2	90.8*	2.5	-23.2
Cc1cc(C)cc(-n2cnc3cc(C(=O)O)ccc32)c1	-3.5	9.4	-3.2	10.3	-2.8	/
CCOc1cc(-c2cc(-c3ccc(C)o3)nc(N)c2C#N)ccc1O	39.8	31.1	-2.6	43.2*	9.9	21.1
S=c1[nH]nc(-c2ccc(Br)o2)n1Cc1ccccc1	37.9	46.2	0.3	46.1*	0.2	34.6*
CC(=O)Nc1cccc(NC(=O)CSc2nc(=O)n(Cc3ccccn3)c3c2CCC3)c1	7.9	7.6	1.4	96.7*	-0.5	3.8
Cc1cccc(/C=C2\CCC(=C3SCCCS3)C2=O)c1	34.1	49.2	-7.8	44.4*	-12.3	66.2*
COC(=O)[C@@H]1CC[C@H](C)[C@@H](c2ccc(C)cc2)N1C(=O)c1ccc(/C=N/O[C@@H](C)c2cn([C@H](CO)Cc3ccccc3)nn2)cc1	13.6	1.2	13.0	5.4	-2.9	/
Cc1cc(C(=O)OCC(=O)N2CCN(C(=O)c3ccco3)CC2)c(C)n1-c1ccc(F)cc1	28.9	8.4	0.4	5.1	0.6	/
SMILES	tim10-1 inh	tim23-1 inh	CHOP UPR activ	TIM10 inh	UPR XBP1 act	TIM10 conf
CCOc1ccc(C2=NNC(c3cccs3)=Nc3ccc(OC)cc32)cc1OCC	12.3	0.4	4.6	33.2	2.7	/
COc1ccc(OC)c(-c2csc(NC(=O)Cc3ccc(OC)c(OC)c3)n2)c1	11.5	16.1	-1.4	7.6	6.0	/
N/C(=N\NC(=O)c1ccccc1)c1cc2ccccc2oc1=O	-4.2	11.6	1.6	47.8*	-0.4	16.8
O=C(Cc1ccccc1F)Nc1nc(-c2cccs2)cs1	15.5	27.8	7.5	47.3*	3.5	-2.5
COc1ccc(-c2nc(C#N)c(NCCc3ccccc3)o2)cc1	18.7	20.8	3.3	10.9	1.9	/
Cn1c(/C(C#N)=C/c2cccc(O)c2)nc2ccccc21	39.2	42.2	7.8	42.7*	1.1	35.9*
CCCc1ccc(Oc2c(-c3ccc(O)c(C)c3O)n[nH]c2C)cc1	-80.5	-296.6	2.2	62.9*	5.2	73.2*
CCn1c(O)c(C=NCc2ccccc2)sc1=S	15.1	14.3	0.8	15.8	-0.2	/
Cc1cc(C)cc(CC2CC(=O)N(c3ccc(Cl)cn3)C2=O)c1 (centres undefined)	29.4	48.5	-1.2	51.1*	-0.5	23.0
Cc1ccc(C(=O)CSC2=C(C#N)C(c3ccco3)C3=C(CC(C)(C)CC3=O)N2)cc1 (centres undefined)	29.8	24.3	2.3	16.3	-1.4	/
CN1/C(=C\C(=O)COC(=O)c2ccc([N+](=O)[O-])o2)C(C)(C)c2ccccc21	15.7	-289.9	1.0	65.4*	-1.0	75.0*
Cc1ccc(C(=O)N2CCC3(CC2)NCCc2[nH]cnc23)cc1C	-12.4	-16.6	1.6	-2.8	-0.9	/
O=C1C(=C2SCCCS2)CC/C1=C\c1ccc(F)cc1	-28.3	18.4	-11.6	41.9*	-8.8	40.7*
CCc1cccc(NS(=O)(=O)c2ccc3c(c2)N(C)CCO3)c1	18.3	32.6	0.0	14.0	-3.4	/
Cc1cccc(NNC(=S)Nc2c(C)cccc2C)c1	23.3	42.3	5.8	44.9*	-2.1	35.6*
COc1ccc(/C=N/NC(=O)c2cc3cc(OC)c(OC)cc3[nH]2)cc1	13.8	21.6	-0.3	2.4	3.6	/
Cc1ccc(CNC(=O)c2cn(C3CCCCC3)c(=O)c3c2c2ccccc2n3C)o1	25.6	26.2	7.6	43.1*	-3.1	-9.5
CC(C)(C)c1ccc(-c2nc(N)nc(N)n2)cc1	8.4	10.8	6.6	15.8	2.9	/
COc1ccc(-c2cc(C(F)(F)F)nc(SCC(=O)N3CCOCC3)n2)cc1OC	9.2	15.0	0.8	-6.7	-1.3	/
CC(Nc1nc(-c2ccccc2O)nc2ccccc12)c1ccccc1 (centres undefined)	27.8	44.3	0.1	21.5	-2.9	/
Cc1cc(C)c(C#N)c(SCc2nc3ccccc3[nH]2)n1	0.2	28.2	4.4	44.2*	4.3	36.1*
O=C(c1ccccc1)c1cccc(NC(=O)c2ccco2)c1	35.9	42.1	3.8	53.2*	1.0	60.5*
CCn1cc(/C=C(\NC(=O)c2ccc(OC)cc2)C(=O)N2CCOCC2)c2ccccc21	16.2	14.6	0.1	16.2	-4.9	/
